Measured values as given in ChEMBL document CHEMBL1772998, “Cytotoxic clerodane diterpenes from Casearia rupestris” (J Nat Prod, 2011).

What was measured:
Assay type in all cases: functional, cell-based
[1] = tested on: HCT-8; experiment: Cytotoxicity against human HCT8 cells after 72 hrs by MTT assay; settings: HCT-8, 72 h
Procedure, shortened: (§1)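 Cells grown in RPMI 1640 with 10% FBS, 2 mM glutamine, streptomycin and penicillin at 37 C, 5% CO2. Seeded at 10^5 cells/well (adherent) or 0.3 × 10^6 cells/well (suspension). After 24 h, compounds in DMSO (0.39-25 μg/mL) added; doxorubicin (0.01-0.58 μg/mL) as positive control. After 69 h, MTT 0.5 mg/mL for 3 h. Formazan dissolved in DMSO, A595 read, IC50 by nonlinear regression.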

[2] = tested on: HL-60; experiment: Cytotoxicity against human HL60 cells after 72 hrs by MTT assay; settings: HL-60, 72 h; procedure, shortened: as §1
[3] = tested on: SF-295; experiment: Cytotoxicity against human SF295 cells after 72 hrs by MTT assay; settings: SF-295, 72 h; procedure, shortened: as §1
[4] = tested on: MDA-MB-435; experiment: Cytotoxicity against human MDA-MB-435 cells after 72 hrs by MTT assay; settings: MDA-MB-435, 72 h; procedure, shortened: as §1

SMILES | IC50 [1] [nM] | IC50 [2] [nM] | IC50 [3] [nM] | IC50 [4] [nM]
C=CC(=C)CC[C@]1(C)[C@H](C)[C@@H](OC(=O)/C=C\C=C\CCCCC)[C@H](OC(C)=O)[C@@]23C(=C[C@H](OC(C)=O)C[C@@H]12)[C@@H](OC(C)=O)O[C@@H]3OC(C)=O | > 5000 | > 5000 | > 5000 | > 5000
C=CC(=C)CC[C@]1(C)[C@H](C)[C@@H](O)[C@H](OC(=O)/C=C\C=C\CCCCC)[C@@]23C(=C[C@H](O)C[C@@H]12)[C@@H](OC(C)=O)O[C@@H]3OC(C)=O (relative stereo) [CASEARUPESTRIN A] | 130 | 100 | 360 | 360
C=CC(=C)CC[C@]1(C)[C@H](C)[C@@H](OC(=O)/C=C\C=C\CCCCC)[C@H](O)[C@@]23C(=C[C@H](O)C[C@@H]12)[C@@H](OC(C)=O)O[C@@H]3OC(C)=O (relative stereo) [CASEARUPESTRIN B] | 280 | 850 | 800 | 1300
COc1cccc2c1C(=O)c1c(O)c3c(c(O)c1C2=O)C[C@@](O)(C(=O)CO)C[C@@H]3O[C@H]1C[C@H](N)[C@H](O)[C@H](C)O1 [DOXORUBICIN] |  | 40 | 400 | 
C=CC(=C)CC[C@]1(C)[C@H](C)[C@@H](OC(=O)/C=C\C=C\CCCCC)[C@H](O)[C@@]23C(=C[C@H](O)C[C@@H]12)[C@@H](OC)O[C@@H]3OC(C)=O (relative stereo) [CASEARUPESTRIN C] | > 5000 | > 5000 | > 5000 | > 5000
C=CC(=C)CC[C@]1(C)[C@H](C)[C@@H](OC(=O)/C=C\C=C\CCCCC)[C@H](OC(C)=O)[C@@]23C(=C[C@H](O)C[C@@H]12)[C@@H](OC(C)=O)O[C@@H]3OC(C)=O (relative stereo) [CASEARUPESTRIN D] | 250 | 250 | 430 | 930
C=CC(=C)CC[C@]1(C)[C@H](C)[C@@H](OC(C)=O)[C@H](OC(=O)/C=C\C=C\CCCCC)[C@@]23C(=C[C@H](OC(C)=O)C[C@@H]12)[C@@H](OC(C)=O)O[C@@H]3OC(C)=O | > 5000 | 4300 | > 5000 | > 5000
